Results published in ChEMBL document CHEMBL3992538, “Hybrids of thienopyrimidinones and thiouracils as anti-tubercular agents: SAR and docking studies” (Eur J Med Chem, 2017).
≈ marks a conversion by molar mass, not a printed value.

Experiments:
[1] = Cytotoxicity against human HeLa cells assessed as growth inhibition by MTT assay; format: cell-based
In short: (§1)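 MTT assay in duplicate on THP-1 leukaemia, A549 lung adenocarcinoma, PANC-1 pancreatic adenocarcinoma and HeLa cervical carcinoma cells, all obtained from ECCC.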

[2] = Selectivity index, ratio of GI50 for human PANC1 cells to MIC for active stage of Mycobacterium tuberculosis H37Ra ATCC 25177; format: toxicity; conditions: PANC-1 cells, read-out: Selectivity Index
In short: (§2)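 Selectivity index is the cytotoxic GI50 against the named human cell line divided by the antimycobacterial value. Activity counted as specific when SI >10.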

[3] = Selectivity index, ratio of GI50 for human HeLa cells to MIC for dormant stage of Mycobacterium tuberculosis H37Ra ATCC 25177; format: toxicity, cell-based; conditions: read-out: Selectivity Index; in short: as §2
[4] = Cytotoxicity against human THP1 cells assessed as growth inhibition by MTT assay; format: cell-based; conditions: THP-1 cells; in short: as §1
[5] = tested on: Mycobacterium tuberculosis; assay: Antitubercular activity against active stage of Mycobacterium tuberculosis H37Ra ATCC 25177 infected in human THP1 cells after 8 days by nitrate reductase assay; format: functional; conditions: H37Ra ATCC 25177, 192 h
In short: (§3)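 Ex vivo test of H37Ra in THP-1 cells by nitrate reductase assay, absorbance read at 540 nm. Active stage incubated 8 days and dormant stage 12 days. H37Ra (ATCC 25177) grown in M. pheli medium to OD 1.0 and subcultured once from -70°C stock.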

[6] = tested on: Mycobacterium tuberculosis; assay: Antitubercular activity against dormant stage of Mycobacterium tuberculosis H37Ra ATCC 25177 after 12 days by XTT reduction menadione assay; format: functional; conditions: H37Ra ATCC 25177, 288 h
In short: (§4)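 M. tuberculosis H37Ra (ATCC 25177), grown to log phase (OD 1.0) in M. pheli medium from -70°C stock, subcultured once before inoculation. Incubation 8 days (active) or 12 days (dormant). XRMA read-out as absorbance at 470 nm.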

[7] = Selectivity index, ratio of GI50 for human A549 cells to MIC for active stage of Mycobacterium tuberculosis H37Ra ATCC 25177 infected in human THP1 cells; format: toxicity, cell-based; conditions: read-out: Selectivity Index; in short: as §2
[8] = Selectivity index, ratio of GI50 for human HeLa cells to MIC for active stage of Mycobacterium tuberculosis H37Ra ATCC 25177; format: toxicity, cell-based; conditions: read-out: Selectivity Index; in short: as §2
[9] = tested on: Mycobacterium tuberculosis; assay: Antitubercular activity against dormant stage of Mycobacterium tuberculosis H37Ra ATCC 25177 infected in human THP1 cells after 12 days by nitrate reductase assay; format: functional; conditions: H37Ra ATCC 25177, 288 h; in short: as §3
[10] = Cytotoxicity against human A549 cells assessed as growth inhibition by MTT assay; format: cell-based; in short: as §1
[11] = Selectivity index, ratio of GI50 for human A549 cells to MIC for dormant stage of Mycobacterium tuberculosis H37Ra ATCC 25177; format: toxicity; conditions: read-out: Selectivity Index; in short: as §2
[12] = Selectivity index, ratio of GI50 for human A549 cells to MIC for dormant stage of Mycobacterium tuberculosis H37Ra ATCC 25177 infected in human THP1 cells; format: toxicity, cell-based; conditions: read-out: Selectivity Index; in short: as §2
[13] = tested on: Mycobacterium tuberculosis; assay: Antitubercular activity against active stage of Mycobacterium tuberculosis H37Ra ATCC 25177 after 8 days by XTT reduction menadione assay; format: functional; conditions: H37Ra ATCC 25177, 192 h; in short: as §4
[14] = Selectivity index, ratio of GI50 for human HeLa cells to MIC for active stage of Mycobacterium tuberculosis H37Ra ATCC 25177 infected in human THP1 cells; format: toxicity, cell-based; conditions: read-out: Selectivity Index; in short: as §2
[15] = Selectivity index, ratio of GI50 for human HeLa cells to MIC for dormant stage of Mycobacterium tuberculosis H37Ra ATCC 25177 infected in human THP1 cells; format: toxicity, cell-based; conditions: read-out: Selectivity Index; in short: as §2
[16] = Selectivity index, ratio of GI50 for human PANC1 cells to MIC for active stage of Mycobacterium tuberculosis H37Ra ATCC 25177 infected in human THP1 cells; format: toxicity, cell-based; conditions: PANC-1 cells, read-out: Selectivity Index; in short: as §2
[17] = Selectivity index, ratio of GI50 for human A549 cells to MIC for active stage of Mycobacterium tuberculosis H37Ra ATCC 25177; format: toxicity; conditions: read-out: Selectivity Index; in short: as §2
[18] = Selectivity index, ratio of GI50 for human PANC1 cells to MIC for dormant stage of Mycobacterium tuberculosis H37Ra ATCC 25177; format: toxicity; conditions: PANC-1 cells, read-out: Selectivity Index; in short: as §2
[19] = Cytotoxicity against human PANC1 cells assessed as growth inhibition by MTT assay; format: cell-based; conditions: PANC-1 cells; in short: as §1
[20] = Selectivity index, ratio of GI50 for human PANC1 cells to MIC for dormant stage of Mycobacterium tuberculosis H37Ra ATCC 25177 infected in human THP1 cells; format: toxicity, cell-based; conditions: PANC-1 cells, read-out: Selectivity Index; in short: as §2

Structure (SMILES) | GI50 [1] [µg/mL] | selectivity ratio [2] | selectivity ratio [3] | GI50 [4] [µg/mL] | MIC [5] [µg/mL] | MIC [6] [µg/mL] | selectivity ratio [7] | selectivity ratio [8] | MIC [9] [µg/mL] | GI50 [10] [µg/mL] | selectivity ratio [11] | selectivity ratio [12] | MIC [13] [µg/mL] | selectivity ratio [14] | selectivity ratio [15] | selectivity ratio [16] | selectivity ratio [17] | selectivity ratio [18] | GI50 [19] [µg/mL] | selectivity ratio [20]
CCCCCCCCCCCn1c(SCCCn2cnc3sc4c(c3c2=O)CCCC4)nc(-c2cc(OC)c(OC)c(OC)c2)c(C#N)c1=O | > 100 | > 3 | > 3 | > 100 | > 30 | > 30 | > 3 | > 3 | > 30 | > 100 | > 3 | > 3 | > 30 | > 3 | > 3 | > 3 | > 3 | > 3 | > 100 | > 3
CCCc1cc2c(=O)n(CCCSc3nc(-c4cc(OC)c(OC)c(OC)c4)c(C#N)c(=O)[nH]3)cnc2s1 | 52.5 (≈ 94.8 µM) | > 3 | 3 | > 100 | > 30 | 19.1 (≈ 34.5 µM) | > 3 | 2 | 11.9 (≈ 21.5 µM) | > 100 | > 5 | > 8 | > 30 | 2 | 4 | > 3 | > 3 | > 5 | > 100 | > 8
COc1cc(-c2nc(SCCCn3cnc4sc5c(c4c3=O)CCCC5)n(S(=O)(=O)c3ccc(C)cc3)c(=O)c2C#N)cc(OC)c1OC | 64.2 (≈ 89.2 µM) | > 3 | 2 | > 100 | > 30 | > 30 | > 3 | 2 | > 30 | > 100 | > 3 | > 3 | > 30 | 2 | < 2 | > 3 | > 3 | > 3 | > 100 | > 3
COc1cc(-c2nc(SCCCn3cnc4sc5c(c4c3=O)CCCC5)[nH]c(=O)c2C#N)cc(OC)c1OC | 55.7 (≈ 98.5 µM) | 2 | 2 | 97.6 (≈ 173 µM) | 28.8 (≈ 50.9 µM) | 23.4 (≈ 41.4 µM) | 3 | 2 | 26.1 (≈ 46.1 µM) | 91.4 (≈ 162 µM) | 4 | 3 | 25.4 (≈ 44.9 µM) | 2 | 2 | 2 | 4 | 2 | 52.8 (≈ 93.3 µM) | 2
CCCCCc1cc2c(=O)n(CCCSc3nc(-c4cc(OC)c(OC)c(OC)c4)c(C#N)c(=O)[nH]3)cnc2s1 | 75.8 (≈ 130 µM) | > 2 | 6 | > 100 | > 30 | 12.3 (≈ 21.1 µM) | > 3 | 3 | 9.8 (≈ 16.8 µM) | > 100 | > 8 | > 10 | > 30 | 3 | 8 | > 2 | > 3 | > 6 | 72.8 (≈ 125 µM) | > 7
COc1cc(-c2nc(SCCCn3cnc4sc5c(c4c3=O)CCCC5)n(Cc3c(F)c(F)c(F)c(F)c3F)c(=O)c2C#N)cc(OC)c1OC | > 100 | > 3 | > 4 | > 100 | > 30 | 28.3 (≈ 37.9 µM) | > 3 | > 3 | 26.5 (≈ 35.5 µM) | > 100 | > 4 | > 4 | > 30 | > 3 | > 4 | > 3 | > 3 | > 4 | > 100 | > 4
CCCCCCCc1cc2c(=O)n(CCCSc3nc(-c4cc(OC)c(OC)c(OC)c4)c(C#N)c(=O)[nH]3)cnc2s1 | 76.1 (≈ 125 µM) | 3 | 10 | 68.2 (≈ 112 µM) | > 30 | 7.6 (≈ 12.5 µM) | < 3 | 3 | 6.91 (≈ 11.3 µM) | 90.5 (≈ 148 µM) | 12 | 13 | > 30 | 3 | 11 | 3 | 3 | > 13 | > 100 | > 14
CCCCCCc1cc2c(=O)n(CCCSc3nc(-c4cc(OC)c(OC)c(OC)c4)c(C#N)c(=O)[nH]3)cnc2s1 | 67 (≈ 112 µM) | 1 | 8 | 54.3 (≈ 91.1 µM) | > 30 | 8.7 (≈ 14.6 µM) | < 3 | 2 | 7.1 (≈ 11.9 µM) | 90.2 (≈ 151 µM) | 10 | 13 | > 30 | 2 | 9 | 1 | 3 | 3 | 28.1 (≈ 47.2 µM) | 4
COc1cc(-c2nc(SCCCn3cnc4sc5c(c4c3=O)CCCC5)n(Cc3ccccc3)c(=O)c2C#N)cc(OC)c1OC | 72.1 (≈ 110 µM) | 2 | 2 | > 100 | > 30 | > 30 | > 3 | 2 | > 30 | > 100 | > 3 | > 3 | > 30 | 2 | 2 | 2 | > 3 | 2 | 51.9 (≈ 79.1 µM) | 2
CCCCCn1c(SCCCn2cnc3sc4c(c3c2=O)CCCC4)nc(-c2cc(OC)c(OC)c(OC)c2)c(C#N)c1=O | 73 (≈ 115 µM) | > 3 | 2 | > 100 | > 30 | > 30 | > 3 | 2 | > 30 | > 100 | > 3 | > 3 | > 30 | 2 | 2 | > 3 | > 3 | > 3 | > 100 | > 3
COc1cc(-c2nc(SCCCn3cnc4sc5c(c4c3=O)CCCC5)n(CCC(F)(F)C(F)(F)C(F)(F)C(F)(F)C(F)(F)C(F)(F)F)c(=O)c2C#N)cc(OC)c1OC | > 100 | > 3 | > 8 | > 100 | > 30 | 11.7 (≈ 12.8 µM) | > 3 | > 3 | 8.8 (≈ 9.65 µM) | > 100 | > 8 | > 11 | > 30 | > 3 | > 11 | > 3 | > 3 | > 8 | > 100 | > 11
